Columns and labels:
SK-HEP1 = test: Inhibitory concentration against human SK-Hep-1 cells (hepatoma cell line); type: functional, cell-based
Summary of the method: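 SK-HEP-1 cells carrying pre-labeled ¹⁴C-glycogen, with phosphorylase activated by forskolin. Glycogenolysis is the ¹⁴C-glycogen (dpm) difference between basal and forskolin-treated cells. Inhibition is expressed as percent of forskolin-induced glycogenolysis in DMSO controls. IC50 from a 6-point curve (0.1–30μM), triplicate points, mean of ≥2 independent experiments where repeated.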

[1] = target: T1, Glycogen phosphorylase, liver form (Homo sapiens, UniProt P06737); test: Inhibitory concentration against glycogen phosphorylase
T1 sequence (P06737 whole entry): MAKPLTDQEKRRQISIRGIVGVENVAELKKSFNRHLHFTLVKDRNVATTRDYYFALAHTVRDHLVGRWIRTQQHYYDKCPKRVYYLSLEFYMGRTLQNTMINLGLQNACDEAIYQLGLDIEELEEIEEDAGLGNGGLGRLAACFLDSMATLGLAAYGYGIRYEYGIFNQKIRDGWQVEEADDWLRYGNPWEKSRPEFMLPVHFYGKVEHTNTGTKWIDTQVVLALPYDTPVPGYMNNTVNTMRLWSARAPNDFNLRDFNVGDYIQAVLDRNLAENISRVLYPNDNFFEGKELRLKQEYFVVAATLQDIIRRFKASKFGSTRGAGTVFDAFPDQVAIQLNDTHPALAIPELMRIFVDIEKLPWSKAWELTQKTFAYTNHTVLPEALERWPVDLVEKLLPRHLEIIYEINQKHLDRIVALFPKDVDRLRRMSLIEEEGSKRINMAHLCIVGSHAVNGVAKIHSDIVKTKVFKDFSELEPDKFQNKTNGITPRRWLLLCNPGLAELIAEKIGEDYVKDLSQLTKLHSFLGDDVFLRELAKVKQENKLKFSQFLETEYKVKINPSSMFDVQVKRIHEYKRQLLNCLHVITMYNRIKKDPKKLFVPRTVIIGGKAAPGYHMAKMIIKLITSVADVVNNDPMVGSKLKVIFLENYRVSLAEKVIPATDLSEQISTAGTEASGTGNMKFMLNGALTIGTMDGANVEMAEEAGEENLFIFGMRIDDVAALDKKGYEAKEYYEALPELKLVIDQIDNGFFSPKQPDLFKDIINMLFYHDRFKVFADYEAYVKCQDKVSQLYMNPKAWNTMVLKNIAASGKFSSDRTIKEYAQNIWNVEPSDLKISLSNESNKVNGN

Mus musculus = test: In-vivo minimum effective dose (MED) for reduction of plasma glucose in mouse after 3 hours; type: functional; settings: read-out: MED
Summary of the method: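 Fed diabetic ob/ob mice, oral dosing in neat PEG400, starting at […] and then at successively lower doses. Plasma glucose measured 3h post-dose. Lowering is expressed as percent decrease versus vehicle-treated controls within the same experiment, with significance by unpaired t-test on group mean glucose. MED is the lowest dose giving reduction.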

Row | Structure (SMILES) | IC50 (SK-HEP1) [nM] | IC50 [1] [nM] | minimal effective dose (Mus musculus) [mg/kg]
1 | O=C(NCC(=O)N(CCO)CC1CCCO1)c1cc2cc(Cl)ccc2[nH]1 (stereo not drawn) | 5700 | 550 | –
2 | O=C(NCC(=O)N(CCO)Cc1cccnc1)c1cc2cc(Cl)ccc2[nH]1 | – | 1100 | –
3 | NCCN(C(=O)CNC(=O)c1cc2cc(Cl)ccc2[nH]1)C1CCCC1 | – | 1600 | –
4 | O=C(NCC(=O)N(CCN1CCOCC1)C1CCCC1)c1cc2cc(Cl)ccc2[nH]1 | – | 1500 | –
5 | CN(CC1CC1)C(=O)CNC(=O)c1cc2cc(Cl)ccc2[nH]1 | 1200 | 470 | –
6 | CN(CCc1ccccc1)C(=O)CNC(=O)c1cc2cc(Cl)ccc2[nH]1 | – | > 10000 | –
7 | O=C(NCC(=O)N(CCO)Cc1ncc[nH]1)c1cc2cc(Cl)ccc2[nH]1 | 14000 | 430 | –
8 | CN(C(=O)CNC(=O)c1cc2cc(Cl)ccc2[nH]1)C1CCC(O)CC1 (stereo not drawn) | – | 2100 | –
9 | O=C(NCC(=O)N(CCO)C1CCCCCCCCCCC1)c1cc2cc(Cl)ccc2[nH]1 | > 30000 | 950 | –
10 | O=C(NCC(=O)N(CCOCc1ccccc1)C1CCCC1)c1cc2cc(Cl)ccc2[nH]1 | – | 1600 | –
11 | CN(C(=O)CNC(=O)c1cc2cc(Cl)ccc2[nH]1)C1CC1 | – | 670 | –
12 | CN1CCC(N(C)C(=O)CNC(=O)c2cc3cc(Cl)ccc3[nH]2)C1 (stereo not drawn) | – | 9600 | –
13 | CN(CCO)C(=O)CNC(=O)c1cc2cc(Cl)ccc2[nH]1 | 4000 | 570 | –
14 | CN(Cc1ccncc1)C(=O)CNC(=O)c1cc2cc(Cl)ccc2[nH]1 | – | 1600 | –
15 | CC(C)OCCN(C(=O)CNC(=O)c1cc2cc(Cl)ccc2[nH]1)C1CCCC1 | – | 1100 | –
16 | CN(C)CCCN(C(=O)CNC(=O)c1cc2cc(Cl)ccc2[nH]1)C1CCCC1 | – | 5000 | –
17 | NC(=O)CN(C(=O)CNC(=O)c1cc2cc(Cl)ccc2[nH]1)C1CCCC1 | – | 4600 | –
18 | NCCCN(C(=O)CNC(=O)c1cc2cc(Cl)ccc2[nH]1)C1CCCC1 | – | 3000 | –
19 | O=C(NCC(=O)N(CCCCO)C1CCCC1)c1cc2cc(Cl)ccc2[nH]1 | – | 3900 | –

Row | Structure (SMILES) | IC50 (SK-HEP1) [nM] | IC50 [1] [nM] | minimal effective dose (Mus musculus) [mg/kg]
20 | CN(Cc1ccccn1)C(=O)CNC(=O)c1cc2cc(Cl)ccc2[nH]1 | – | 1500 | –
21 | CN(C)CCN(C(=O)CNC(=O)c1cc2cc(Cl)ccc2[nH]1)C1CCCC1 | – | 9700 | –
22 | CC(C)OCCCN(C(=O)CNC(=O)c1cc2cc(Cl)ccc2[nH]1)C1CCCC1 | – | 670 | –
23 | O=C(NCC(=O)N(C1CCCC1)C1CCCC1)c1cc2cc(Cl)ccc2[nH]1 | – | 660 | –
24 | COCCCN(C(=O)CNC(=O)c1cc2cc(Cl)ccc2[nH]1)C1CCCC1 | – | 370 | –
25 | COCC(N)CN(C(=O)CNC(=O)c1cc2cc(Cl)ccc2[nH]1)C1CCCC1 (stereo not drawn) | – | 1200 | –
26 | CN(C(=O)CNC(=O)c1cc2cc(Cl)ccc2[nH]1)C(C)(C)C | – | 670 | –
27 | CN(C(=O)CNC(=O)c1cc2cc(Cl)ccc2[nH]1)C1CCN(C=O)CC1 | – | 8400 | –
28 | CN(Cc1cccnc1)C(=O)CNC(=O)c1cc2cc(Cl)ccc2[nH]1 | – | 1900 | –
29 | CN(CC(F)(F)F)C(=O)CNC(=O)c1cc2cc(Cl)ccc2[nH]1 | – | 1900 | –
30 | CN(Cc1ccccc1)C(=O)CNC(=O)c1cc2cc(Cl)ccc2[nH]1 | > 10000 | 550 | –
31 | CCOC(=O)CN(C(=O)CNC(=O)c1cc2cc(Cl)ccc2[nH]1)C1CCCC1 | 5200 | 530 | –
32 | CN(C(=O)CNC(=O)c1cc2cc(Cl)ccc2[nH]1)C1CCOCC1 | 3400 | 510 | –
33 | NC(CO)CN(C(=O)CNC(=O)c1cc2cc(Cl)ccc2[nH]1)C1CCCC1 (stereo not drawn) | 8300 | 510 | –
34 | CC(C)OCC(O)CN(C(=O)CNC(=O)c1cc2cc(Cl)ccc2[nH]1)C1CCCC1 (stereo not drawn) | – | 930 | –
35 | O=C(NCC(=O)N(CCO)C1CCS(=O)(=O)C1)c1cc2cc(Cl)ccc2[nH]1 (stereo not drawn) | – | 1300 | –
36 | CN(C)C(=O)CN(C(=O)CNC(=O)c1cc2cc(Cl)ccc2[nH]1)C1CCCC1 | 13000 | 410 | –
37 | CN(C(=O)CNC(=O)c1cc2cc(Cl)ccc2[nH]1)C1CCS(=O)(=O)C1 (stereo not drawn) | 2000 | 410 | –

Now those with a lower IC50 [1], led by results:

Row | IC50 (SK-HEP1) [nM] | IC50 [1] [nM] | Structure (SMILES) | minimal effective dose (Mus musculus) [mg/kg]
38 | 1500 | 200 | COCCN(C(=O)CNC(=O)c1cc2cc(Cl)ccc2[nH]1)C1CCCC1 | > 10
39 | 1000 | 170 | CN(C(=O)CNC(=O)c1cc2cc(Cl)ccc2[nH]1)C1CCC1 | –
40 | 1400 | 210 | CC(CCO)N(C(=O)CNC(=O)c1cc2cc(Cl)ccc2[nH]1)C1CCCC1 (stereo not drawn) | –
41 | 5000 | 340 | O=C(NCC(=O)N(CCO)C1CCSC1)c1cc2cc(Cl)ccc2[nH]1 (stereo not drawn) | –
42 | 490 | 150 | CCCN(CCO)C(=O)CNC(=O)c1cc2cc(Cl)ccc2[nH]1 | > 25
43 | 1300 | 54 | O=C(NCC(=O)N(CC(O)CO)C1CCCC1)c1cc2cc(Cl)ccc2[nH]1 (stereo not drawn) | 10
44 | 19000 | 250 | CN(C(=O)CNC(=O)c1cc2cc(Cl)ccc2[nH]1)C1CCN(C=O)C1 (stereo not drawn) | –
45 | 7100 | 210 | CN(C(=O)CNC(=O)c1cc2cc(Cl)ccc2[nH]1)c1ccccc1 | –
46 | 2500 | 320 | O=C(NCC(=O)N(CCO)Cc1ccccc1)c1cc2cc(Cl)ccc2[nH]1 | –
47 | > 30000 | 210 | O=C(NCC(=O)N(CCO)C1CCCCCCCCC1)c1cc2cc(Cl)ccc2[nH]1 | –
48 | > 30000 | 12 | O=C(NCC(=O)N(CCO)C1CCS(=O)(=O)CC1)c1cc2cc(Cl)ccc2[nH]1 | –
49 | 9400 | 82 | CCCCN(C(=O)CNC(=O)c1cc2cc(Cl)ccc2[nH]1)C1CCCC1 | –
50 | 9400 | 350 | O=C(NCC(=O)N(C(CO)CO)C1CCCC1)c1cc2cc(Cl)ccc2[nH]1 | –
51 | 760 | 42 | O=C(NCC(=O)N(CCCO)C1CCCC1)c1cc2cc(Cl)ccc2[nH]1 | > 10
52 | 4600 | 200 | O=C(NCC(=O)N(CCO)C1CC1)c1cc2cc(Cl)ccc2[nH]1 | –
53 | 1300 | 16 | CC(O)CN(C(=O)CNC(=O)c1cc2cc(Cl)ccc2[nH]1)C1CCCC1 (stereo not drawn) | –
54 | 2400 | 83 | CC(O)(CO)CN(C(=O)CNC(=O)c1cc2cc(Cl)ccc2[nH]1)C1CCCC1 (stereo not drawn) | > 10
55 | – | 340 | CCCN(C(=O)CNC(=O)c1cc2cc(Cl)ccc2[nH]1)C1CCCC1 | –
56 | 12000 | 32 | O=C(NCC(=O)N(CCO)C1CCCCCCC1)c1cc2cc(Cl)ccc2[nH]1 | –

Row | IC50 (SK-HEP1) [nM] | IC50 [1] [nM] | Structure (SMILES) | minimal effective dose (Mus musculus) [mg/kg]
57 | 9900 | 340 | CN(C(=O)CNC(=O)c1cc2cc(Cl)ccc2[nH]1)c1ccccn1 | –
58 | 1500 | 160 | O=C(NCC(=O)N(CCO)CC1CC1)c1cc2cc(Cl)ccc2[nH]1 | > 10
59 | 900 | 96 | C=CCN(C(=O)CNC(=O)c1cc2cc(Cl)ccc2[nH]1)C1CCCC1 | –
60 | 750 | 140 | N#CCCN(C(=O)CNC(=O)c1cc2cc(Cl)ccc2[nH]1)C1CCCC1 | –
61 | > 10000 | 260 | O=C(O)CN(C(=O)CNC(=O)c1cc2cc(Cl)ccc2[nH]1)C1CCCC1 | –
62 | 1700 | 330 | CN(C(=O)CNC(=O)c1cc2cc(Cl)ccc2[nH]1)c1cccnc1 | –
63 | 1800 | 55 | O=C(NCC(=O)N(CCO)C1CCOC1)c1cc2cc(Cl)ccc2[nH]1 (stereo not drawn) | –
64 | 870 | 100 | COCC(O)CN(C(=O)CNC(=O)c1cc2cc(Cl)ccc2[nH]1)C1CCCC1 (stereo not drawn) | –
65 | 1800 | 49 | O=C(NCC(=O)N(CCO)C1CCc2ccccc21)c1cc2cc(Cl)ccc2[nH]1 (stereo not drawn) | –
66 | 28000 | 82 | O=C(NCC(=O)N(CCO)C1CCCCCCCC1)c1cc2cc(Cl)ccc2[nH]1 | –
67 | 620 | 230 | CC(C)CN(C)C(=O)CNC(=O)c1cc2cc(Cl)ccc2[nH]1 | –
68 | 1400 | 150 | CCCCN(C)C(=O)CNC(=O)c1cc2cc(Cl)ccc2[nH]1 | –
69 | 3400 | 210 | CC(C)N(CCO)C(=O)CNC(=O)c1cc2cc(Cl)ccc2[nH]1 | > 10
70 | 6700 | 290 | CC(C)(C)N(CCO)C(=O)CNC(=O)c1cc2cc(Cl)ccc2[nH]1 | –
71 | 410 | 210 | CCN(C(=O)CNC(=O)c1cc2cc(Cl)ccc2[nH]1)C1CCCC1 | –
72 | > 10000 | 320 | CN(C(=O)CNC(=O)c1cc2cc(Cl)ccc2[nH]1)C1CCCCCC1 | –
73 | 2300 | 30 | O=C(NCC(=O)N(CCO)C1CCCCCC1)c1cc2cc(Cl)ccc2[nH]1 | –
74 | 1500 | 260 | O=C(NCC(=O)N(CCO)Cc1ccco1)c1cc2cc(Cl)ccc2[nH]1 | –

From ChEMBL document CHEMBL1144257, “5-Chloroindoloyl glycine amide inhibitors of glycogen phosphorylase: synthesis, in vitro, in vivo, and X-ray crystallographic characterization” (Bioorg Med Chem Lett, 2005)
